Consider 1 molecule from ChEMBL document CHEMBL4138245, “Design and synthesis of novel quinacrine-[1,3]-thiazinan-4-one hybrids for their anti-breast cancer activity” (Eur J Med Chem, 2018).

The test system of data set [1] is MCF7. The data set is described as follows: Potency index, ratio of cisplatin IC50 to compound IC50 for antiproliferative activity against human MCF7 cells. It counts as functional.
The next data set concerns MDA-MB-231. The experiment in a line: Antiproliferative activity against human MDA-MB-231 cells assessed as compound concentration required to show complete inhibition of cell viability up to 96 hrs by SRB assay. It counts as functional. On the technique in general: Sulforhodamine B stains cellular protein and so reports cell mass.
The next data set has as its system LNCaP. The experiment in a line: Antiproliferative activity against human LNCAP cells assessed as compound concentration required to show complete inhibition of cell viability up to 96 hrs by SRB assay. It counts as functional.
In another data set the test system is A549. The data set is described as follows: Antiproliferative activity against human A549 cells assessed as compound concentration required to show complete inhibition of cell viability up to 96 hrs by SRB assay. The data set is classed as functional.
The subject of data set [2] is MCF7. The experiment in a line: Inhibition of DNA replication in human MCF7 cells assessed as EdU incorporation at 2 uM pretreated for 48 hrs followed by EdU addition at final 45 mins of 48 hrs incubation time (reference value: 45 to 63%). On the set-up: scale not given: the % may be the effect or the level left. The data set is classed as functional.
Another data set deals with 184B5. The data set is described as follows: Inhibition of DNA replication in human 184B5 cells assessed as EdU incorporation at 2 uM pretreated for 48 hrs followed by EdU addition at final 45 mins of 48 hrs incubation time (reference value: 55%). It counts as cell-based. Conditions: 184b5, 48 h. Set-up: scale not given: the % may be the effect or the level left.
Data set [3] has as its system MCF7. The experiment in a line: Effect on Cyclin-D protein expression in human MCF7 cells at 2 uM after 24 to 72 hrs by Western blot method. It counts as functional, cell-based. (In western blotting, separated proteins are transferred to a membrane and probed.)
In data set [4] the target is Serine/threonine-protein kinase Chk2 (Homo sapiens) (UniProt O96017). The experiment in a line: Induction of CHK2 phosphorylation at T68 residue in human MCF7 cells at 2 uM after 12 to 48 hrs by Western blot method. It counts as cell-based.
Chain of Serine/threonine-protein kinase Chk2 (Homo sapiens) (O96017 whole entry): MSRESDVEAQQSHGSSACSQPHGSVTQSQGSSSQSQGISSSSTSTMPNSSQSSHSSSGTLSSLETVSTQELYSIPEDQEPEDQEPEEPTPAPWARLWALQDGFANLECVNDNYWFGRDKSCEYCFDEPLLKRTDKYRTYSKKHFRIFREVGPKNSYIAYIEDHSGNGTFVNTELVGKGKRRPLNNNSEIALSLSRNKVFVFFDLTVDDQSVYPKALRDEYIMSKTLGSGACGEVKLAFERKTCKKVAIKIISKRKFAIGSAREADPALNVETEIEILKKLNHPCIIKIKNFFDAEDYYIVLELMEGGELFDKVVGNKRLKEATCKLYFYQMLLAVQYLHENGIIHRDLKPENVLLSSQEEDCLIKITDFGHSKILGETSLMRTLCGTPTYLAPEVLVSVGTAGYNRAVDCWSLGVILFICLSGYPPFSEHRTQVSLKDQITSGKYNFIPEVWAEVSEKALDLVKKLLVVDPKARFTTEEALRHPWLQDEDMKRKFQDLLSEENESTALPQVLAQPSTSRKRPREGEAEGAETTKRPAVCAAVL
Data set [5] deals with Serine/threonine-protein kinase mTOR (Homo sapiens) (UniProt P42345). The experiment in a line: Inhibition of mTOR phosphorylation at S2448 residue in human MCF7 cells at 2 uM after 6 hrs by Western blot method. It counts as cell-based.
Data set [6] deals with RAC-alpha serine/threonine-protein kinase (Homo sapiens) (UniProt P31749). The data set is described as follows: Upregulation of AKT phosphorylation at Thr308 residue in human MCF7 cells at 2 uM after 24 to 48 hrs by Western blot method. It counts as cell-based. The gist of the method:
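MCF7 cells were treated with the compound, collected and PBS-washed, then lysed on ice (Triton X-100/Tris pH 7.4 buffer with PMSF and protease inhibitors). Lysates were BCA-quantified, and 30–40 µg protein was resolved on 8% or 10% SDS-PAGE. Proteins were semi-dry transferred to PVDF, milk-blocked and probed with primary antibody overnight at 4 °C, then detected by ECL. Blots are representative of three independent experiments.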

The nature of data set [7]: Selectivity index, ratio of compound concentration for cell killing activity in human MCF10A cells to compound concentration for cell killing activity in human MCF7 cells. It counts as toxicity, cell-based. The note with it: MCF10A cells versus MCF7 cells, read-out: Selectivity Index.
Data set [8] in a line: Selectivity index, ratio of compound concentration for cell killing activity in human MCF10A cells to compound concentration for cell killing activity in human MDA-MB-231 cells. It counts as toxicity, cell-based. Conditions: MCF10A cells versus MDA-MB-231 cells, read-out: Selectivity Index.
A short description of data set [9]: Selectivity index, ratio of compound concentration for cell killing activity in human MCF10A cells to compound concentration for cell killing activity in human LNCAP cells. It counts as toxicity, cell-based. The note with it: MCF10A cells versus LNCAP cells, read-out: Selectivity Index.
Data set [10] in a line: Selectivity index, ratio of compound concentration for cell killing activity in human 184B5 cells to compound concentration for cell killing activity in human PC3 cells. It counts as toxicity, cell-based. The note with it: 184B5 cells versus PC3 cells, read-out: Selectivity Index.

Calls of active or inactive are those of the source. No cut-off for these calls is given here.

Chain of RAC-alpha serine/threonine-protein kinase (Homo sapiens) (P31749 whole entry): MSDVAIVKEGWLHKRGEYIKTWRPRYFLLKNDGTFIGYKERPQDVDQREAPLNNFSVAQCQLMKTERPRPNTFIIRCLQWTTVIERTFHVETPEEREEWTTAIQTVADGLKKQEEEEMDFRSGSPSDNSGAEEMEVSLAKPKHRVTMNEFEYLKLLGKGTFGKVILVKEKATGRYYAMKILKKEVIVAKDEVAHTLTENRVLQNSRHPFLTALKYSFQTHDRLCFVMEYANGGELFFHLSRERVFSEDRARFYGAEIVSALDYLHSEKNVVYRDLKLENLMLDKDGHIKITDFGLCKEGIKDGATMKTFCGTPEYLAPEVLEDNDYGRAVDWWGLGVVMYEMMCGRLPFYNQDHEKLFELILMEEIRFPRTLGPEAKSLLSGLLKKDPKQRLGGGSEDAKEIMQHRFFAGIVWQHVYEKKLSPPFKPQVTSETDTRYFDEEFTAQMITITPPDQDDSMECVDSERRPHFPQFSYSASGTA

On to `COc1ccc2nc3cc(Cl)ccc3c(NCCCN3C(=O)CCSC3c3cccs3)c2c1` (centres undefined), for which, in the data set on MCF7 [1], the “Ratio IC50” value was 37.3. Further, the Activity was determined as 2 µM in the data set with MDA-MB-231; 2 µM in the data set with LNCaP; 2 µM with A549; 5% with MCF7 [2]; 52% in the data set with 184B5. In addition, the result (in the data set on MCF7 [3]; in [4]) was inactive. Further, the inhibition result in data set [5] is “Active”. In [6], the result was Active. In addition, the selectivity ratio in data set [7], in [8], in data set [9] and in [10] was 3 to 6 throughout.
